Laboratory results as given in ChEMBL document CHEMBL3108680, “Diversity-oriented synthesis of α-aminophosphonates: a new class of potential anticancer agents” (Eur J Med Chem, 2013).
pIC50: −log10 of the molar value. Calls of active or inactive are those of the source. The rule behind the calls is not given here.

How the values were obtained:
Format in all cases: functional, cell-based
[1] = tested on: Jurkat; assay: Cytotoxicity against human Jurkat cells after 48 hrs by MTT assay
In short: (§1)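 Cells seeded at line-dependent densities, held 24 h compound-free, then exposed 48 h to six 2-fold dilutions (top […]). MTT (10 mg/ml PBS solution) added for 4 h at 37 °C; DMSO-solubilized formazan read at 570 nm. Three runs in triplicate.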

[2] = (§2) Cytotoxicity against human MG63 cells after 48 hrs by MTT assay; details: MG-63, 48 h
In short: (§3)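 Cells seeded at densities suited to their growth and incubated 24 h compound-free. They were then treated 48 h with six 2-fold serial dilutions, top […]. Viability was measured by MTT (added from a 10 mg/ml PBS solution; 4 h, 37 °C), followed by centrifugation, DMSO dissolution and A570. Run thrice in triplicate; mean ± SD, n = 3.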

[3] = tested on: MG-63; assay: as §2; in short: as §3
[4] = (§4) Cytotoxicity against human COLO320DM cells after 48 hrs by MTT assay; details: COLO 320DM
In short: as §1, with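 “Jurkat and Colo 320DM grown in RPMI 1640 with 10% FBS and 1% ampicillin; A549 in 90% DMEM with 10% FBS. Cells” for “Cells”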

[5] = tested on: COLO 320DM; assay: as §4
In short: as §1, with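 “Jurkat and Colo 320DM grown in RPMI 1640 with 10% FBS and 1% ampicillin; A549 in 90% DMEM with 10% FBS. Cells” for “Cells”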

[6] = tested on: NCI-H23; assay: Cytotoxicity against human NCI-H23 cells after 48 hrs by MTT assay; details: for pIC50: NCI-H23, 48 h; in short: as §3
[7] = tested on: A549; assay: Cytotoxicity against human A549 cells after 48 hrs by MTT assay; details: for pIC50: A549, 48 h
In short: as §1, with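 “Jurkat and Colo 320DM grown in RPMI 1640 with 10% FBS and 1% ampicillin; A549 in 90% DMEM with 10% FBS. Cells” for “Cells”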

[8] = tested on: Jurkat; assay: Cytotoxicity against human Jurkat cells at 100 uM after 48 hrs by MTT assay
[9] = tested on: Jurkat; assay: Cytotoxicity against human Jurkat cells at 500 uM after 48 hrs by MTT assay
[10] = tested on: MG-63; assay: Cytotoxicity against human MG63 cells at 500 uM after 48 hrs by MTT assay
[11] = tested on: COLO 320DM; assay: Cytotoxicity against human COLO320DM cells at 500 uM after 48 hrs by MTT assay
[12] = tested on: NCI-H23; assay: Cytotoxicity against human NCI-H23 cells at 500 uM after 48 hrs by MTT assay
[13] = tested on: A549; assay: Cytotoxicity against human A549 cells at 500 uM after 48 hrs by MTT assay
[14] = tested on: MG-63; assay: Cytotoxicity against human MG63 cells at 250 uM after 48 hrs by MTT assay
[15] = tested on: NCI-H23; assay: Cytotoxicity against human NCI-H23 cells at 250 uM after 48 hrs by MTT assay
[16] = tested on: Jurkat; assay: Cytotoxicity against human Jurkat cells at 200 uM after 48 hrs by MTT assay
[17] = tested on: COLO 320DM; assay: Cytotoxicity against human COLO320DM cells at 200 uM after 48 hrs by MTT assay
[18] = tested on: A549; assay: Cytotoxicity against human A549 cells at 200 uM after 48 hrs by MTT assay

Structure (SMILES) | pIC50 [1] | inhibition [1] | pIC50 [2] | inhibition [3] | pIC50 [4] | inhibition [5] | inhibition [6] | pIC50 [6] | inhibition [7] | pIC50 [7] | also measured
CCOP(=O)(OCC)C(Nc1ccccc1O)c1ccc2c(c1)OCO2 (stereo unspecified) | < 3.30 | Dose-dependent effect | 3.94 | Dose-dependent effect | 4.10 | Dose-dependent effect | Dose-dependent effect | 3.72 | Dose-dependent effect | 3.56 | –
CCOP(=O)(OCC)C(Nc1ccccc1)c1ccc(OC)c(OC)c1 (stereo unspecified) | – | – | 4.47 | Dose-dependent effect | 4.44 | Dose-dependent effect | Dose-dependent effect | 4.40 | Dose-dependent effect | 4.13 | inhibition [8]: inactive
CC/C(=C(\c1ccccc1)c1ccc(OCCN(C)C)cc1)c1ccccc1 | – | Dose-dependent effect | – | – | – | – | – | – | – | – | –
CCCCOP(=O)(OCCCC)C(N[C@@H](C)c1ccccc1)c1ccc2c(c1)OCO2 (stereo partly specified) | – | – | – | – | – | – | – | – | – | – | inhibition [9]: inactive; inhibition [10]: inactive; inhibition [11]: inactive; inhibition [12]: inactive; inhibition [13]: inactive
CCCCOP(=O)(OCCCC)C(N[C@H](C)c1ccccc1)c1ccc2c(c1)OCO2 (stereo partly specified) | 5.40 | Dose-dependent effect | 4.87 | Dose-dependent effect | 4.80 | Dose-dependent effect | Dose-dependent effect | 4.54 | Dose-dependent effect | 4.36 | –
CCCCOP(=O)(OCCCC)C(Nc1ccc2c(c1)OCO2)c1ccc2c(c1)OCO2 (stereo unspecified) | 4.10 | Dose-dependent effect | – | – | 4.18 | Dose-dependent effect | – | – | Dose-dependent effect | 3.72 | inhibition [14]: inactive; inhibition [15]: inactive
O=P(Oc1ccccc1)(Oc1ccccc1)C(Nc1cccc(F)c1)c1ccc2c(c1)OCO2 (stereo unspecified) | 3.31 | Dose-dependent effect | – | – | – | – | Dose-dependent effect | 4.32 | – | – | inhibition [10]: inactive; inhibition [11]: inactive; inhibition [13]: inactive
O=c1[nH]cc(F)c(=O)[nH]1 [FLUOROURACIL] | – | – | – | – | 5.70 | Dose-dependent effect | – | – | – | – | –
CCOP(=O)(OCC)C(Nc1ccccc1)c1ccc(F)cc1 (stereo unspecified) | – | – | – | – | 3.80 | Dose-dependent effect | – | – | – | – | inhibition [9]: inactive; inhibition [10]: inactive; inhibition [12]: inactive; inhibition [13]: inactive
CCOP(=O)(OCC)C(Nc1ccccc1)c1ccc(OC)cc1 (stereo unspecified) | – | – | 3.98 | Dose-dependent effect | – | – | Dose-dependent effect | 4.27 | – | – | inhibition [16]: inactive; inhibition [17]: inactive; inhibition [18]: inactive
CCCCOP(=O)(OCCCC)C(Nc1cccc(Cl)c1)c1ccc2c(c1)OCO2 (stereo unspecified) | < 3.30 | Dose-dependent effect | 3.97 | Dose-dependent effect | 4.03 | Dose-dependent effect | Dose-dependent effect | 4.11 | Dose-dependent effect | 3.58 | –
COc1cccc2c1C(=O)c1c(O)c3c(c(O)c1C2=O)C[C@@](O)(C(=O)CO)C[C@@H]3O[C@H]1C[C@H](N)[C@H](O)[C@H](C)O1 [DOXORUBICIN] | – | – | 5.50 | Dose-dependent effect | – | – | – | – | Dose-dependent effect | 5.40 | –
CCOP(=O)(OCC)C(Nc1ccccc1)c1ccc([N+](=O)[O-])cc1 (stereo unspecified) | – | – | 4.50 | Dose-dependent effect | 4.38 | Dose-dependent effect | Dose-dependent effect | 4.43 | Dose-dependent effect | 4.24 | inhibition [8]: inactive
CO[C@@]12[C@H](COC(N)=O)C3=C(C(=O)C(C)=C(N)C3=O)N1C[C@@H]1N[C@@H]12 [MITOMYCIN] | – | – | – | – | – | – | Dose-dependent effect | 5.70 | – | – | –
CCCCOP(=O)(OCCCC)C(Nc1ccccc1C)c1ccc2c(c1)OCO2 (stereo unspecified) | < 3.30 | Dose-dependent effect | – | – | – | – | – | – | – | – | inhibition [10]: inactive; inhibition [11]: inactive; inhibition [12]: inactive; inhibition [13]: inactive
CCOP(=O)(OCC)C(Nc1ccccc1)c1ccc(OC)c(O)c1 (stereo unspecified) | 4.24 | Dose-dependent effect | 4.43 | Dose-dependent effect | 4.32 | Dose-dependent effect | Dose-dependent effect | 4.40 | Dose-dependent effect | 4.20 | –
CCOP(=O)(OCC)C(Nc1c(C)cccc1C)c1ccc2c(c1)OCO2 (stereo unspecified) | < 3.30 | Dose-dependent effect | 3.94 | Dose-dependent effect | 3.98 | Dose-dependent effect | Dose-dependent effect | 3.61 | Dose-dependent effect | < 3.30 | –
CCOP(=O)(OCC)C(Nc1ccccc1)c1ccc2c(c1)OCO2 (stereo unspecified) | < 3.30 | Dose-dependent effect | 4.16 | Dose-dependent effect | 4.04 | Dose-dependent effect | Dose-dependent effect | 4.18 | Dose-dependent effect | 3.87 | –
CCCCOP(=O)(OCCCC)C(Nc1cccc(F)c1)c1ccc2c(c1)OCO2 (stereo unspecified) | < 3.30 | Dose-dependent effect | 3.91 | Dose-dependent effect | 4.10 | Dose-dependent effect | Dose-dependent effect | 4.02 | Dose-dependent effect | 3.44 | –
